Measured values taken from ChEMBL document CHEMBL1629555, “Antimalarial activity of phenylthiazolyl-bearing hydroxamate-based histone deacetylase inhibitors” (Antimicrob Agents Chemother, 2008).
Calls of active or inactive are those of the source. The rule behind the calls is not given here.

Tests used:
Plasmodium berghei [1] = assay: Antimalarial activity against Plasmodium berghei infected in mouse assessed as parasitemia level at 160 mg/kg/day for 3 days measured on day 6 in presence of 2 mg/kg/day chloroquine (reference value: 37%); format: functional
Summary of the method: (§1)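 Mice were infected ip with 10^6 P. berghei-parasitized erythrocytes. The compound was given orally once daily on days 3, 4 and 5 post-infection in hydroxyethylcellulose-Tween 20 vehicle, alone or together with chloroquine, with 5 mice per dose group. Parasitemia (%) was read on days 3 and 6, and cures were counted as animals cured out of 5.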

[2] = Half life in human liver microsome by LC/MS analysis; format: ADME; settings: liver microsomes
Plasmodium berghei [3] = assay: Antimalarial activity against Plasmodium berghei infected in mouse assessed as effect on cure rate at 0.32 mg/kg/day for 3 days measured on day 6 in presence of 4 mg/kg/day chloroquine; format: functional, organism-based
Mus musculus [4] = assay: Toxicity in Plasmodium berghei-infected mouse assessed as mortality at split dose of 40 mg/kg/day, po for 3 days; format: organism-based; parameters: route oral; settings: in vivo, 72 h
[5] = Inhibition of histone deacetylase assessed as alteration of histone H3 acetylation by cell-based assay
Summary of the method: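 About 3 × 10^9 erythrocytes infected with late-trophozoite P. falciparum 3D7 were exposed to compound or to DMSO vehicle for 3.5 h at 37°C, and an untreated sample was taken at the start. Histones were extracted, about 6 × 10^8 parasites were loaded per lane on SDS–15% PAGE, and loading was checked by silver stain. Western blots were probed with anti-tetraacetyl-H4 and anti-diacetyl-H3 antisera and detected by ECL.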

Plasmodium berghei [6] = assay: Antimalarial activity against Plasmodium berghei infected in mouse assessed as parasitemia level at 0.32 mg/kg/day for 3 days measured on day 6 in presence of 4 mg/kg/day chloroquine (reference value: 37%); format: functional
Plasmodium berghei [7] = assay: Antimalarial activity against Plasmodium berghei infected in mouse assessed as effect on cure rate at split dose of 160 mg/kg/day, po for 3 days; format: functional, organism-based
Summary of the method: (§2)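 Mice were infected ip with 10^6 P. berghei-parasitized erythrocytes. The compound was given in hydroxyethylcellulose-Tween 20 vehicle, 5 mice per group, starting on day 3 post-infection. Regimens were once-daily or split daily oral doses over 3 days, subcutaneous dosing, or dosing over 7 days. Read-outs were posttreatment parasitemia on day 6 as a fraction of controls and the number of mice cured.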

Plasmodium berghei [8] = assay: Antimalarial activity against Plasmodium berghei infected in mouse assessed as parasitemia level at 0.32 mg/kg/day for 3 days measured on day 6 (reference value: 37%); format: functional
Plasmodium berghei [9] = assay: Antimalarial activity against Plasmodium berghei infected in mouse assessed as parasitemia level at single dose of 40 mg/kg/day, po for 3 days measured on day 6 relative to control; format: functional
Summary of the method: (§3)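 Mice infected intraperitoneally with 10^6 P. berghei-parasitized erythrocytes. Drug given orally once daily on days 3, 4 and 5 post-infection in hydroxyethylcellulose-Tween 20 vehicle, 5 mice per dose group. Parasitemia measured on day 6 and expressed as a fraction of untreated control parasitemia.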

Plasmodium falciparum [10] = assay: Antimicrobial activity against Plasmodium falciparum W2 at […] in presence of artemisinin; format: functional
Summary of the method: (§4)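 In vitro fixed-ratio isobologram using a SYBR green I fluorescence assay. […] IC50s were standardized and FIC50 and ΣFIC50 calculated by the Berenbaum method. Reported as the average ΣFIC across dilutions or the average maximum ΣFIC, from at least 2 experiments.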

Plasmodium berghei [11] = assay: Antimalarial activity against Plasmodium berghei infected in mouse assessed as parasitemia level at single dose of 80 mg/kg/day, po for 3 days measured on day 6 relative to control; format: functional; summary of the method: as §3
Plasmodium berghei [12] = assay: Antimalarial activity against Plasmodium berghei infected in mouse assessed as effect on cure rate at split dose of 640 mg/kg/day, po for 3 days; format: functional, organism-based; summary of the method: as §2
Plasmodium berghei [13] = assay: Antimalarial activity against Plasmodium berghei infected in mouse assessed as parasitemia level at 320 mg/kg/day for 3 days measured on day 3 (reference value: 0.46%); format: functional; summary of the method: as §1
Mus musculus [14] = assay: Toxicity in Plasmodium berghei-infected mouse assessed as mortality at split dose of 130 mg/kg/day, sc for 3 days measured on day 5; format: organism-based; parameters: route subcutaneous; settings: in vivo, 72 h
Plasmodium berghei [15] = assay: Antimalarial activity against Plasmodium berghei infected in mouse assessed as parasitemia level at 160 mg/kg/day for 3 days measured on day 6 (reference value: 37%); format: functional; summary of the method: as §1
Plasmodium falciparum [16] = assay: Antimalarial activity against Plasmodium falciparum infected in mouse RAW264.7 cells; format: functional, organism-based
Plasmodium berghei [17] = assay: Antimalarial activity against Plasmodium berghei infected in mouse assessed as effect on cure rate at single dose of 20 mg/kg/day, po for 3 days; format: functional, organism-based; summary of the method: as §2
[18] = Tmax in ICR mouse at 50 mg/kg/day, sc by LC/MS analysis; format: ADME, organism-based; parameters: route subcutaneous; settings: in vivo
Summary of the method: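 Male ICR mice, 8 weeks old, got one 50 mg/kg dose either orally or subcutaneously, with three groups of six mice per route. One mouse per group was killed at 15, 30 and 60 min and at 3, 6 and 24 h. Plasma was deproteinized with 2 volumes of acetonitrile and analysed by LC-MS/MS on a C18 column against 0–500 ng/ml standards, with parent and acid metabolite measured in the same sample. Each six-mouse group was treated as one "animal" and fitted to a two-compartment model. AUC was taken by the linear trapezoidal rule extrapolated to infinity, and Cmax and Tmax were read per "animal".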

Plasmodium falciparum [19] = assay: Antimalarial activity against drug-resistant Plasmodium falciparum W2; format: functional, organism-based
Plasmodium berghei [20] = assay: Antimalarial activity against Plasmodium berghei infected in mouse assessed as effect on cure rate at 130 mg/kg/day, po for 7 days; format: functional, organism-based; summary of the method: as §2
[21] = Half life in mouse liver microsomes by LC/MS analysis; format: ADME, Microsome
Plasmodium berghei [22] = assay: Antimalarial activity against Plasmodium berghei infected in mouse assessed as effect on curate rate at split dose of 40 mg/kg/day, po for 3 days; format: functional, organism-based; summary of the method: as §2
Plasmodium falciparum [23] = assay: Antimicrobial activity against Plasmodium falciparum D6 infected in Aotus lemurinus lemurinus monkey at […] in presence of artemisinin; format: functional
Plasmodium falciparum [24] = assay: Antimicrobial activity against Plasmodium falciparum W2 at […] in presence of mefloquine; format: functional; summary of the method: as §4
Plasmodium berghei [25] = assay: Antimalarial activity against Plasmodium berghei infected in mouse assessed as effect on cure rate at 0.32 mg/kg/day for 3 days; format: functional, organism-based
Plasmodium berghei [26] = assay: Antimalarial activity against Plasmodium berghei infected in mouse assessed as parasitemia level at split dose of 160 mg/kg/day, po for 3 days measured on day 6 relative to control; format: functional
Summary of the method: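 Blood-stage P. berghei model: mice inoculated ip with 10^6 parasitized erythrocytes. Oral treatment for 3 days, with the daily dose split, in hydroxyethylcellulose-Tween 20 vehicle. Day-6 parasitemia expressed as a fraction of control parasitemia.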

Plasmodium berghei [27] = assay: Antimalarial activity against Plasmodium berghei infected in mouse assessed as parasitemia level at 12.8 mg/kg/day for 3 days measured on day 6 in presence of 16 mg/kg/day chloroquine (reference value: 37%); format: functional; summary of the method: as §1
Plasmodium berghei [28] = assay: Antimalarial activity against Plasmodium berghei infected in mouse assessed as parasitemia level at 32 mg/kg/day for 3 days measured on day 6 (reference value: 37%); format: functional; summary of the method: as §1
Plasmodium berghei [29] = assay: Antimalarial activity against Plasmodium berghei infected in mouse assessed as parasitemia level at 320 mg/kg/day for 3 days measured on day 6 (reference value: 37%); format: functional; summary of the method: as §1
Plasmodium berghei [30] = assay: Antimalarial activity against Plasmodium berghei infected in mouse assessed as effect on cure rate at single dose of 40 mg/kg/day, po for 3 days; format: functional, organism-based; summary of the method: as §2
Mus musculus [31] = assay: Toxicity in Plasmodium berghei-infected mouse assessed as mortality at single dose of 80 mg/kg/day, po for 3 days; format: organism-based; parameters: route oral; settings: in vivo, 72 h

Nc1cccc(-c2csc(NC(=O)CCCCCCC(=O)NO)n2)c1
Activity (Plasmodium berghei [1]): 0.36%
half-life [2]: > 1 h
Activity (Plasmodium berghei [3]): inactive
Activity (Mus musculus [4]): Non-toxic
IC50 [5]: 10.4 nM
Activity (Plasmodium berghei [6]): 0.024%
Activity (Plasmodium berghei [7]): inactive
Activity (Plasmodium berghei [8]): 45%
fold change (FC) (Plasmodium berghei [9]): 0.12
fractional inhibitory concentration index (FICI) (Plasmodium falciparum [10]): 2.1
fold change (FC) (Plasmodium berghei [11]): 0.096
Activity (Plasmodium berghei [12]): inactive
Activity (Plasmodium berghei [13]): 0.52%
Activity (Mus musculus [14]): Toxic
Activity (Plasmodium berghei [15]): 8.8%
IC50 (Plasmodium falciparum [16]): 0.59 nM
Activity (Plasmodium berghei [17]): inactive
Tmax [18]: 1.3 h
IC50 (Plasmodium falciparum [19]): 1.6 nM
Activity (Plasmodium berghei [20]): inactive
half-life [21]: 0.183 h
Activity (Plasmodium berghei [22]): inactive
fractional inhibitory concentration index (FICI) (Plasmodium falciparum [23]): 2.1
fractional inhibitory concentration index (FICI) (Plasmodium falciparum [24]): 2.1
Activity (Plasmodium berghei [25]): inactive
fold change (FC) (Plasmodium berghei [26]): 0.03
Activity (Plasmodium berghei [27]): 0%
Activity (Plasmodium berghei [28]): 21%
Activity (Plasmodium berghei [29]): 0.107%
Activity (Plasmodium berghei [30]): inactive
Activity (Mus musculus [31]): Non-toxic
